Screens as filed in PubChem.
PAFAH2 inh: PAFAH2 enzyme inhibitors, primary screen, biochemical, fluorescence polarization, human; recombinant PAFAH2, FP-rhodamine activity probe; inhibition, % at 3.39 µM; 340,000 compounds, 0.99% hits; AID 492956, 2010;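 active = inhibition above the mean over all tested compounds plus 3 SD, cut at about 30% in these data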;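 also: inhibitors block probe labeling of enzyme so polarization drops; 0% = enzyme with DMSO and 100% = wells lacking PAFAH2 protein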
pPAFAH FP inh: pPAFAH enzyme inhibitors, primary screen, biochemical, fluorescence polarization, human; recombinant pPAFAH, FP-rhodamine probe fluorescence polarization; inhibition, % at 3.39 µM; 330,000 compounds, 1.5% hits;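 active = inhibition above the mean inhibition across the screen plus 3 SD, cut at about 25% in these data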;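 also: inhibitors block binding of the rhodamine activity-based probe so polarization drops; 0% = enzyme with DMSO and 100% = wells lacking pPAFAH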
PAFAH1B3 FP inh: PAFAH1B3 enzyme inhibitors, primary screen, biochemical, fluorescence polarization, human | Platelet-activating factor acetylhydrolase IB subunit alpha1 (Homo sapiens), Q15102 | recombinant PAFAH1B3, FP-rhodamine probe | inhibition, % at 3.39 µM | 340,000 compounds, 0.28% hits | AID 492972, 2010;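 active = inhibition above the screen-wide average of all tested compounds plus 3 SD, cut at about 25% in these data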;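 also: 0% = enzyme with DMSO only and 100% = wells lacking PAFAH1B3 protein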
Target sequence (Q15102 whole entry, looked up): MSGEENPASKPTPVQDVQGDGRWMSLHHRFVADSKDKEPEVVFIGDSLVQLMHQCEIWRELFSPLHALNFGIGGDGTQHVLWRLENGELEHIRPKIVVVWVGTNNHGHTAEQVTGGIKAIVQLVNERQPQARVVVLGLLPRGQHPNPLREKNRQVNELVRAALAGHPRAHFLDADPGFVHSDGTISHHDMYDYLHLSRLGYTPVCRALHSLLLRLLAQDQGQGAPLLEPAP
RBBP9 inh: human RBBP9 inhibitors, primary screen, biochemical, fluorescence polarization, FP-Rh probe, HTS; recombinant RBBP9; 220,000 compounds, 0.2% hits; inhibition, % at 7.94 µM;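 active = inhibition above the campaign mean of all tested compounds plus 3 SD, cut at about 14% in these data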;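 also: plate controls were DMSO wells with RBBP9 for no effect and wells lacking RBBP9 protein for full effect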
Target sequence (O75884 whole entry, looked up): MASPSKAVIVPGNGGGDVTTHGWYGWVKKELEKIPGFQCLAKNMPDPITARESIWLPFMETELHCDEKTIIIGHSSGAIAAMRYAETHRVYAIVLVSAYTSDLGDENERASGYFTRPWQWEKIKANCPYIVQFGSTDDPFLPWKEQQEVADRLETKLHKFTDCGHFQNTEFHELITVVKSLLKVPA
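System: RBBP9 protein / Buffer or medium: Tris/NaCl buffer pH 8.0 with 0.1% Pluronic / Probe or stimulus: Serine-hydrolase probe FP-Rh, 375 nM pre-mixing / Dosing: 7.94 µM single dose, 0.794% DMSO / Times: enzyme-compound preincubation 30 min, then probe labeling 45 min, 25 °C / Technique: fluorescence polarization (mP), excitation 525 nm, emission 598 nm / Replication: singlicate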
PAFAH1B2 FP inh: PAFAH1B2 enzyme inhibitors, primary screen, biochemical, fluorescence polarization, human; Platelet-activating factor acetylhydrolase IB subunit alpha2 (Homo sapiens), P68402; recombinant PAFAH1B2, FP-rhodamine activity probe; inhibition, % at 3.39 µM; 340,000 compounds, 1.2% hits;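 active = inhibition above the mean of all tested compounds plus 3 SD, cut at about 24% in these data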;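 also: 0% = enzyme with DMSO and 100% = wells lacking PAFAH1B2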
PAFAH2 FP conf: PAFAH2 enzyme inhibitors, confirmation, biochemical, fluorescence polarization, human; shares compounds with PAFAH2 inh; recombinant PAFAH2, FP-rhodamine activity probe; inhibition, % at 3.39 µM; 2,300 compounds, 65% hits; AID 493030, 2011;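 active = mean inhibition over three repeats above a set limit taken from the earlier primary screen, cut at about 30% in these data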;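 also: inhibitor blocks binding of rhodamine activity probe so polarization falls; 0% = enzyme with DMSO and 100% = wells lacking PAFAH2 protein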
An asterisk follows results filed as active; / = no result given. Shown are actives, neighbours in structure and some others; about 2.7% of the full set was active somewhere.

SMILES	PAFAH2 inh	pPAFAH FP inh	PAFAH1B3 FP inh	RBBP9 inh	PAFAH1B2 FP inh	PAFAH2 FP conf
Cc1nc2nc(NC(=O)c3ccco3)nn2c(C)c1Cl	-5	6	3	/	3	/
CN(C)c1ccc(C(=O)OCC(=O)c2cccs2)cc1	71*	3	3	-12	-1	76*
CN1CC(c2ccc(Cl)c(Cl)c2)[C@@]2(COc3ccccc3C2=O)[C@@]12C(=O)Nc1ccccc12 (stereo not given in full)	-7	0	-1	2	0	/
CCOC(=O)/C=C/C(=O)OCC(=O)Nc1ccc(Cl)cn1	-2	2	-1	1	-6	/
C=CCSC1=N/C(=C\c2cc(OCC)c(OC(C)=O)c([N+](=O)[O-])c2)C(=O)S1	60*	10	8	2	15	65*
O=C(Nc1ccsc1C(=O)O)c1ccc(Cl)cc1	31*	-7	10	/	8	19
COCCn1c(C)cc(/C=N/NC(=O)c2cc3ccccc3cc2O)c1C	0	23	14	/	8	/
Clc1ccccc1C1Nc2cccc3cccc(c23)N1	7	12	9	/	0	/
Cc1sc(NC(=O)CSc2nc(N)cc(N)n2)c(C#N)c1C	-1	-1	-2	1	1	/
O=C(COC(=O)c1ccc(Cl)nc1)Nc1ccc2c(c1)OCO2	53*	1	-1	-5	-1	39*
Cc1ccc(/C=c2\sc3nc(-c4ccco4)nn3c2=O)o1	39*	20	9	-3	5	1
Cc1[nH]c2ccccc2c1C(C#N)(C#N)C1C(=O)c2ccccc2C1=O	31*	13	8	-3	9	28
Cc1cccc(-c2nc3ccccc3c3nncn23)c1	159*	-6	-1	-9	-1	5
CCC(CO)Oc1cc(NCc2ccccc2)c2ncn(C(C)C)c2c1 (stereo not given)	-5	7	11	/	4	/
Cc1nc(-c2ccccc2O)n(-c2ccccc2)n1	0	2	0	-4	-3	/
Cc1cc(Cl)c2oc(C(=O)N(C)CCc3cnn(C)c3)c(C)c2c1	0	4	14	/	4	/
O=C(COC(=O)/C=C/c1ccccc1)NCCc1ccc(F)cc1	61*	19	7	/	7	42*
O=C(COC(=O)c1ccc(F)cc1F)Nc1cc(S(=O)(=O)N2CCOCC2)ccc1Cl	34*	/	11	/	3	20
C/C(=N/NC(=O)CNS(=O)(=O)c1ccc(C)cc1)c1cccc([N+](=O)[O-])c1	6	6	8	-1	1	/
CN(C)c1ccc(C(=O)OCC(=O)N2CCCC2)cc1	26	8	-3	/	-5	/
CCCNC(=O)COC(=O)c1ccc(OCC(=O)Nc2ccccc2OC)c(OC)c1	51*	-2	-6	-3	0	45*
Cc1ccc(C(=O)c2c[nH]c3c(F)cc(F)cc3c2=O)cc1	-1	-1	-1	-9	2	/
COc1ccc(/C=N/N2C(C)CCCC2C)cc1O (stereo not given)	-4	-2	4	/	3	/
CCCC[C@H]1COCCS(=O)(=O)N1Cc1cccc(F)c1	-2	0	4	/	3	/
CCC(CC)NC(=O)COC(=O)c1ccc(OCC(=O)Nc2ccccc2OC)c(OC)c1	60*	-1	3	-2	-6	63*
SMILES	PAFAH2 inh	pPAFAH FP inh	PAFAH1B3 FP inh	RBBP9 inh	PAFAH1B2 FP inh	PAFAH2 FP conf
COc1ccc(C(=O)OCC(=O)NCCc2ccc(F)cc2)cc1S(=O)(=O)N1CCOCC1	66*	7	13	/	8	47*
Nc1cc(C(=O)OCC(=O)NCc2ccc(F)cc2)ccc1Cl	55*	10	11	-5	1	44*
COc1ccc(C(=O)OCC(=O)c2ccccc2)cc1S(=O)(=O)N1CCOCC1	52*	-1	2	6	1	40*
COc1ccc(/C=C/C(=O)OCC(=O)NCCC2=CCCCC2)cc1	65*	10	11	1	4	53*
NC1=C(c2ccccc2)C(=O)NC1=O	-4	-2	10	/	7	/
O=C(COC(=O)c1ccccc1)Nc1ccccc1Br	36*	10	-7	0	-2	25
O=C(COC(=O)/C=C/c1ccccc1)Nc1ccc2c(c1)OCCO2	69*	8	-7	/	4	56*
COc1ccc2[nH]c(C(=O)Nc3cccc(C)n3)cc2c1	/	-2	/	-8	/	/
CCOC(=O)C1CCN(C(=O)c2cc3c(=O)n4ccccc4nc3n2C)CC1	-2	2	7	-1	1	/
N=C1/C(=C/c2ccc(OCc3ccccc3F)cc2)C(=O)N=C2SC(CC(=O)N3CCOCC3)=NN12	5	12	-1	/	10	/
O=C(COC(=O)c1cccc(S(=O)(=O)N2CCCCCC2)c1)Nc1ccccc1C(F)(F)F	58*	18	0	/	2	36*
CC(=O)Nc1ccc(C(=O)OCC(=O)Nc2c(F)cccc2F)cc1	50*	-2	7	-13	4	38*
CCN(C(=O)CSc1nc(C)c(C)c(C)n1)C1CCS(=O)(=O)C1 (stereo not given)	2	-1	2	/	5	/
COc1ccccc1OCCNC(=O)C1CC(=O)N(Cc2ccccc2)C1 (stereo not given)	-4	-1	11	/	11	/
O=C(O)CCC(=O)Nc1ccc(C(=O)OCC(=O)c2ccc(Cl)cc2)cc1	42*	3	7	-7	4	28
O=C(N(c1ccccn1)c1ccccn1)C12CC3CC(CC(Cl)(C3)C1)C2	-3	1	-2	-9	13	/
CCNc1ccc(C(=O)OCC(=O)NCc2ccccc2Cl)cc1[N+](=O)[O-]	47*	0	-7	-8	0	56*
Cc1[nH]c2ccccc2c1C(=O)C(C)OC(=O)c1ccccc1NCCO (stereo not given)	4	7	-3	/	5	/
CCn1c2ccccc2c2cc(NC(=O)N3CCOCC3)ccc21	3	-2	7	-4	0	/
O=C(COC(=O)C1CCCCC1)Nc1cccc(F)c1	89*	10	4	/	-1	79*
Nc1c(-c2ccccc2)c(CSc2nc3ccccc3[nH]2)nn1-c1ccc(C(=O)O)cc1	-2	1	4	-6	-2	/
C=C(C)COc1ccc(C2NC(=O)c3ccccc3O2)cc1OCC (stereo not given)	-2	/	5	/	1	/
CCN(CC)c1ccc2c(c1)oc(=O)c1c(Cl)cc(=O)oc12	36*	8	14	-4	21	24
